# Results gathered from unrelated publications.
# Protocols differ between the studies behind these lines.
# Medium: plasma
SMILES,host,route,dose,notes,Cmax
CO[C@H]1CC[C@H](N2C(=O)CNc3ncc(-c4ccc(C(C)(C)O)nc4)nc32)CC1,human,oral,15 mg,patients,97.4 ng/mL
CCO[C@H]1CCN(Cc2c(OC)cc(C)c3[nH]ccc23)[C@H](c2ccc(C(=O)O)cc2)C1,human,oral,50 mg,"multiple doses, twice daily, patients",1800 ng/mL
CO[C@@H]1[C@H](OC(=O)N2CC(CCN3CCOCC3)C2)CC[C@]2(CO2)[C@H]1[C@@]1(C)O[C@@H]1CC=C(C)C,human,subcutaneous,1.2 mg,"single dose, healthy volunteers",7.04 ng/mL
C#Cc1cccc(Nc2ncnc3cc(OCCOC)c(OCCOC)cc23)c1,human,oral,100 mg,patients,1820 nM
CC(C)(C(=O)N1CCOc2c(C#N)cncc2C1)C(F)F,human,oral,30 mg,"single dose, fasted, healthy volunteers",417 ng/mL
C[C@@H](Oc1ccc(S(C)(=O)=O)cc1C(=O)N1C[C@@H]2C[C@]2(c2cc(C(F)(F)F)on2)C1)C(F)(F)F,human,oral,25 mg,"fed, tablet",312 nM
Cc1ccc(C(=O)N(CCCN)[C@@H](c2oc3cc(Cl)ccc3c(=O)c2Cc2ccccc2)C(C)C)cc1,human,intravenous,4 mg/m²,"single dose, patients, infusion",489 ng/mL
Cn1c(=O)oc2ccc(-c3ccc(C[C@@H](C#N)NC(=O)[C@@H]4CNCCCO4)cc3)cc21,male human,oral,50 mg,"single dose, healthy volunteers",1040 nM
CNC(=O)c1ccccc1Sc1ccc2c(/C=C/c3ccccn3)n[nH]c2c1,human,oral,5 mg,"single dose, fasted",51 ng/mL
FC(F)(F)c1ccc(CNc2ccc(Cc3c[nH]c4ncc(Cl)cc34)cn2)cn1,human,oral,800 mg,"multiple doses, patients",6780 ng/mL
CC(C)n1cc(C#N)c2cc(-n3cc(C(=O)O)cn3)ccc21,human,oral,200 mg,"single dose, fed",5400 ng/mL
CCCCC1=NC2(CCCC2)C(=O)N1Cc1ccc(-c2ccccc2S(=O)(=O)Nc2noc(C)c2C)c(COCC)c1,human,oral,200 mg,"single dose, fasted, healthy volunteers",5150 ng/mL
CC(C)(Sc1ccncc1-c1ccc(C#N)c2ccccc12)C(=O)O,male human,oral,20 mg,"single dose, fasted, healthy volunteers",384 ng/mL
Cn1cc(-c2ccc(S(=O)(=O)[C@@H]3C[C@@H](C(=O)NC4(C#N)CC4)N(C(=O)C4(C(F)(F)F)CC4)C3)c(C(F)(F)F)c2)cn1,human,oral,30 mg,"single dose, fasted, healthy volunteers",212 ng/mL
COc1ccc([C@@H]2CN(C(=O)[C@@H](O)CO)C[C@@]2(C)[C@@H](C)O)cc1OC1CN(c2ccc(C)cn2)C1,human,oral,1.5 mg,"single dose, healthy volunteers",76.5 ng/mL
CCc1nc2c(C)cc(N3CCN(CC(=O)N4CC(O)C4)CC3)cn2c1N(C)c1nc(-c2ccc(F)cc2)c(C#N)s1,human,oral,1000 mg,"single dose, fed, healthy volunteers",11800 ng/mL
CC(C)(O)c1ccccc1-c1ccc2[nH]c(/C=C/c3ccc(C(F)(F)F)cc3)nc2c1,male human,oral,60 mg,"single dose, fasted, healthy volunteers",177 ng/mL
COCCOc1cnc2ccn([C@H](C)c3nnc4c(F)cc(-c5cnn(C)c5)cn34)c(=O)c2c1,human,oral,25 mg,"multiple doses, once daily, patients",600 ng/mL
COc1cc(C(=O)NC2CCN(C)CC2)c(F)cc1Nc1ncc(C(F)(F)F)c(Oc2cccc3c2C(=O)N(C)C3)n1,human,oral,300 mg,"single dose, patients",4540 nM
O=C(Nc1c(Cl)cncc1Cl)c1ccc(OC(F)F)c(OCC2CC2)c1,human,oral,0.375 mg,"multiple doses, once daily, steady state",11.4 ng/mL
